In ChEMBL document CHEMBL3108700, “Designing anti-inflammatory drugs from parasitic worms: a synthetic small molecule analogue of the Acanthocheilonema viteae product ES-62 prevents development of collagen-induced arthritis” (J Med Chem, 2013):
Calls of active or inactive are those of the source. Unless noted, the calls are words filed in the database; no cut-off is given here.

Key:
[1] = target: T1, Toll-like receptor 9 (Mus musculus) (UniProt Q9EQU3); assay: Inhibition of TLR9 in BALB/c mouse BMDM assessed as downregulation of CpG-stimulated IL-6 level at 5 ug/ml preincubated for 18 hrs followed by CpG challenge measured after 24 hrs by ELISA relative to control
T1 sequence (whole entry): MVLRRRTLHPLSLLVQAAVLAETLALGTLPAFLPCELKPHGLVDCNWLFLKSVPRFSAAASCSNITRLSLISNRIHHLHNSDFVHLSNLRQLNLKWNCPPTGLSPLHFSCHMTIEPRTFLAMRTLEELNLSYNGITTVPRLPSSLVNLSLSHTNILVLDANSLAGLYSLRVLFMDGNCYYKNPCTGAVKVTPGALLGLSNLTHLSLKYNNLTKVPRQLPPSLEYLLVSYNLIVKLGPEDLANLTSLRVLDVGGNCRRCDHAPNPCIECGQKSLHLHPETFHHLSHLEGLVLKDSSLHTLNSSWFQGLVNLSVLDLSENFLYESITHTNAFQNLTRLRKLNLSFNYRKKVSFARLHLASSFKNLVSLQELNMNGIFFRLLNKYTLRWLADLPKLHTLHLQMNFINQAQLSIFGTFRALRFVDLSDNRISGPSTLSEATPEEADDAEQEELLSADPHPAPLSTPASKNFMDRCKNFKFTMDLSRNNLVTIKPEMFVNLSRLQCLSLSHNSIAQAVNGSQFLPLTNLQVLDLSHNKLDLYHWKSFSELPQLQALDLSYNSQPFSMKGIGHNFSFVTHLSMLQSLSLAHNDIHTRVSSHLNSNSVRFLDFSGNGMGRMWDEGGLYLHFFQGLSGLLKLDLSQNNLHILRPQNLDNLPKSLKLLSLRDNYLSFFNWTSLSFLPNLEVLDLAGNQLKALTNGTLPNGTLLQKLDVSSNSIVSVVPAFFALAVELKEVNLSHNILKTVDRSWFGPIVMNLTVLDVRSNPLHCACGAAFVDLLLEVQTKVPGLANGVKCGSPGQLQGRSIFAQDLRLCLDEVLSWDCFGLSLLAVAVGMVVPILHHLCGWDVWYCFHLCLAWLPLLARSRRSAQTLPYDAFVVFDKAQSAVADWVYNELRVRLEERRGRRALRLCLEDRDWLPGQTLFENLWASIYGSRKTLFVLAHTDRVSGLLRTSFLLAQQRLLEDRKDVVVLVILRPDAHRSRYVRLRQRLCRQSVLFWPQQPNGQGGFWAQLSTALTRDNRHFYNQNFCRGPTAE
Method in brief: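 BALB/c male bone marrow macrophages were differentiated 7 days with L929 supernatant (≥99% CD11b+/F4/80+). Cells were plated at 2 × 10^5/well in triplicate, rested overnight, and given compounds at 5 μg/mL for 18 h. They were then stimulated with 100 ng/mL S. minnesota LPS, 10 ng/mL Pam3CSK4 (BLP) or 0.01 μM CpG for 24 h. Supernatant IL-12p40 and IL-6 were measured by ELISA (sensitivity 16 pg/mL).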

[2] = target: T1, Toll-like receptor 9 (Mus musculus); assay: Inhibition of TLR9-mediated NFkappaB p65 activation in CpG-stimulated BALB/c mouse BMDM at 5 ug/ml preincubated for 18 hrs followed by CpG challenge measured after 1 hr by TransAM ELISA
Method in brief: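 Bone marrow macrophages (4 × 10^6/well) had their medium changed after 24 h, were pretreated with compounds at 5 μg/mL for 18 h, then stimulated for 1 h with 100 ng/mL LPS, 10 ng/mL BLP or 1 μM CpG. Activated NFκB p65 in nuclear extracts was measured by TransAM ELISA in duplicate.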

[3] = Cytotoxicity against CpG-stimulated BALB/c mouse BMDM assessed as loss of cell viability at 5 ug/mL preincubated for 18 hrs followed by CpG challenge measured after 24 hrs by 7-AAD staining-based flow cytometric analysis
Method in brief: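 BALB/c bone marrow macrophages (2 × 10^5/well) were rested 24 h in complete RPMI, then given 5 μg/mL compound for 18 h. Cells were stained with 7-AAD for 10 min on ice and the dead fraction read by flow cytometry. One experiment is representative of two.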

[4] = tested on: Mus musculus; assay: Antiinflammatory activity in DBA/1 mouse collagen-induced arthritis model assessed as reduction of disease scores at 50 ug/kg, sc administered 2 days prior to collagen challenge continued till day 21 post collagen challenge; format: functional, organism-based
Method in brief: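 Collagen-induced arthritis mice were dosed subcutaneously (1 μg/dose) or given PBS on days −2, 0 and 21. Arthritis was scored clinically and hind paw width measured. Incidence was the % of mice with severity score ≥2 (cumulative) or ≥4 (high score). Results are mean ± SEM. Scores n = 13 per group, pooled from two experiments; paw width n = 7, from a single experiment.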

[5] = species: Mus musculus; assay: Inhibition of TLR4/IL-1R in BALB/c mouse BMDM assessed as downregulation of LPS-stimulated MyD88 expression at 5 ug/mL preincubated for 2 hrs followed by LPS challenge measured after 18 hrs by flow cytometric analysis (reference value: 127%); values are per cent of control
[6] = tested on: Mus musculus; assay: Antiinflammatory activity in DBA/1 mouse collagen-induced arthritis model assessed as reduction in number of PMA/ionomycin-stimulated total DLN cells expressing IL-17 at 50 ug/kg, sc administered 2 days prior to collagen challenge continued till day 21 post collagen challenge by flow cytometric analysis relative to control; format: functional, organism-based
Method in brief: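 CIA mice given test agent (1 μg/dose) or PBS subcutaneously on days −2, 0 and 21. Draining lymph node cells (10^6/mL) in complete RPMI were stimulated ± 50 ng/mL PMA plus 500 ng/mL ionomycin, with 10 μg/mL brefeldin A for 5 h at 37 °C. Cells were surface-stained for CD4, CD8 and γδ, fixed and permeabilized, then stained for intracellular IFNγ and IL-17A. Gating used isotype controls. Cell numbers per individual mouse; naive n = 7, treated groups n = 13.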

inhibition [1]: Active
inhibition [2]: Active
residual activity [5]: 95.7%
Compound: CN(C)CCS(=O)(=O)Cc1ccc(Br)cc1
Activity [3]: Non-toxic
Activity [4]: Active
Activity [6]: Active
